Assay outcomes: PubChem, several laboratories
TNAP act mid DEA: human TNAP enzyme activators, primary screen, biochemical, luminescent, intermediate phosphate acceptor level | AID 813, 2007 | activation factor at 20 µM | Alkaline phosphatase, tissue-nonspecific isozyme (Homo sapiens), P05186 | purified TNAP, CDP-star luminescence, 100 mM DEA, 30 min; hits give high values; scale: 0 levamisole-inhibited, 1 vehicle-only enzyme | 64,000 tested, under 10 active;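 active = activation factor of at least 2 at 20 µM, relative to controls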
MT1-MMP txn act: MT1-MMP promoter reporter activation – cell-based, luciferase luminescence, primary screen | HT1080 MT1-MMP promoter luciferase reporter, overnight; hits give high values | activation factor at 10 µM | hit rate 0.16% among 86,000 | AID 750, 2007;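 active = activation factor of at least 2 for MT1-MMP transcription at 10 µM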
SF-1 act: activators of human SF-1, primary screen, cell-based, CHO-K1, Gal4-SF-1 LBD, luciferase luminescence; Steroidogenic factor 1 (Homo sapiens), Q13285; CHO-K1 Gal4-SF-1 LBD luciferase reporter; % increase over DMSO SF-1-specific signal; activation, % at 10 µM; hit rate 1.9% among 65,000;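 active = activation above the mean activation of all tested compounds plus 3 SD, cut at about 50% in these data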
Target sequence (Q13285 whole entry, looked up, the tested form may be a part): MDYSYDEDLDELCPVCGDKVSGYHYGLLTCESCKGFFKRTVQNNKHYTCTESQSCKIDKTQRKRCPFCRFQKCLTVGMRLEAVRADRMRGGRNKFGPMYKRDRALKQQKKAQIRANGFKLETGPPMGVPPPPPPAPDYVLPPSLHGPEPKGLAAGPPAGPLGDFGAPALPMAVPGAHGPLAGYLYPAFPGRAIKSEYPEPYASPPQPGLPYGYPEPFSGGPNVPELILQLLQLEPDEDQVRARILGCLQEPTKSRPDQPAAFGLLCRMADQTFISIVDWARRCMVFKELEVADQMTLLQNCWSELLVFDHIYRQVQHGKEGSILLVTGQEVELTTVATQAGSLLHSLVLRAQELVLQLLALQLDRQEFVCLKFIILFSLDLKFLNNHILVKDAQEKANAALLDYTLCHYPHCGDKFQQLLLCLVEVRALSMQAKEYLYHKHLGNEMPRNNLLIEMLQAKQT
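material = CHO-K1 cells with Gal4–hSF-1 LBD chimera plus Gal4-driven luciferase | compound = 10 µM single point, 1% DMSO | incubation = 20 h compound exposure at 37 °C after 1 h cell settling | measured by = SteadyLite luciferase luminescence | evaluation = percent activation relative to DMSO median and mock-transfected background | control set = DMSO negative control and −SF1 background wells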
RORa activator: activators of orphan receptor RORA, primary screen, cell-based, luminescence; hit rate 1.5% among 65,000; AID 560, 2006; Nuclear receptor ROR-alpha (Homo sapiens), P35398; CHO-K1 Gal4-RORA LBD luciferase reporter; percent increase over mock-subtracted basal signal; activation, % at 10 µM;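 active = activation above the mean of all tested compounds plus 3 SD, cut at about 49% in these data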;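 also: 0% = DMSO-treated RORA cells and 100% = added signal equal to DMSO minus mock-transfected cells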
AP complement: alternative complement pathway inhibitors, primary screen, biochemical, ELISA, human serum, orthogonally pooled compounds; LPS-coated ELISA, C3 deposition; tested in compound mixtures; inhibition, % at 5 µM; hit rate 0.08% among 62,000;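 active = inhibition above 30% in each of the two pooled mixtures holding the compound, so the lower value exceeds 30%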;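 also: 0% = serum in Mg-EGTA without compound and 100% = EDTA serum blank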
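Test system: human serum complement alternative pathway, C3 deposition onto LPS / Medium: Mg2+-EGTA GVB++ buffer containing human serum at 1:15 dilution / Probe or stimulus: Plate-bound LPS / Times: 1 h at 37 °C / Signal: ELISA with HRP anti-human C3 antibody, TMB substrate, absorbance 450 nm / Measure: percent inhibition / Repeats: two pool placements per compound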
E coli RNAP: E. coli RNAP inhibitors, biochemical. inhibition, %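 (tested at 10 µM)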. E. coli RNA polymerase, fluorescence transcription assay. hit rate 0.2% among 62,000; in the data active = inhibition above about 20%;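 also: 0% = enzyme without compound and 100% = no enzyme blank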
Active calls of the source: *; x = not tested or not shown. This is a sample that favours compounds with a hit; in the whole collection about 2.2% have one here.

SMILES	TNAP act mid DEA	MT1-MMP txn act	SF-1 act	RORa activator	AP complement	E coli RNAP
Cc1cc(C)n(-c2ccc(C(=O)Nc3ccc4c(c3)OCCO4)cc2)n1	0.9	1.1	35	75*	8	-2
Clc1cc(Cl)c2nc(N3CCCC3)sc2c1	0.9	1.5	60*	41	15	4
Cc1ccc(C(=O)Nc2ccc(Cl)cn2)cc1	0.9	0.6	-4	27	-1	11
COc1ccc(-c2csc(N3CCOCC3)n2)cc1OC	0.9	1.6	10	61*	10	12
CC1=CC(C)=Nc2ccccc2N1	x	1.3	x	x	x	x
Cc1ccc(S(=O)(=O)/N=S(\C)CC2CC2(Cl)Cl)cc1 (stereo not drawn)	x	1.1	x	x	x	x
Cc1ccc2nc(NC(=O)c3cccs3)sc2c1	0.9	0.2	-41	-14	11	5
CCN(CC)S(=O)(=O)c1ccc(N2CCN(S(=O)(=O)c3ccc4c(c3)OCCO4)CC2)nc1	x	1.1	x	x	x	x
Cc1ccc(CNC(=O)c2ccccc2NC(=O)CSc2nnnn2C)cc1	x	1	4	-4	0	11
Cn1c(C(C#N)C(=O)c2ccco2)nc2ccccc21 (stereo not drawn)	0.9	1.9	59*	67*	1	13
Cc1nc(NC(=O)c2cccnc2)ccc1Br	1	1.4	10	-4	19	6
COc1ccc(-c2coc3cc(O)cc(O)c3c2=O)cc1	0.9	1.1	97*	30	26	9
Cc1cc(C)nc(N2CCN(c3ncnc4c3cnn4Cc3ccc(Cl)cc3Cl)CC2)n1	0.9	1.1	-12	-5	-1	11
COC(=O)c1ccc(C(NC(=O)OCc2ccccc2)/C(=C/[C@@H](C)C(=O)Nc2ccccc2)C(F)(F)F)cc1 (stereo partly drawn)	x	1.1	x	x	x	x
CC(Oc1cc(-c2ccccc2)cc2ccccc12)C(=O)N1CCOCC1 (stereo not drawn)	x	1.6	x	x	x	x
COC(=O)CNC(=O)C1(C)C=CC2(CCCCC2)N1C(C)=O (stereo not drawn)	x	1.2	x	x	x	x
Cc1ccccc1OCc1nc(-c2ccccc2)no1	0.8	1.5	71*	34	6	8
COC(=O)[C@H](C)NC(=O)Nc1cc(OC)ccc1OC	1	1	-8	-14	-8	9
Cc1nc2ccc(NC(=O)c3ccc(Cl)c(NC(=O)c4cccs4)c3)cc2s1	x	1.3	x	x	x	x
CCn1c(SCC(=O)NC(=O)Nc2ccc3c(c2)OCCO3)nnc1-c1cccs1	1	1.2	10	-16	-9	22*
O=C(NCc1ccco1)C(c1cccs1)N(C(=O)C1COc2ccccc2O1)c1cccc(O)c1 (stereo not drawn)	0.9	1	8	6	5	9
Cc1[nH]nc(N=CC2=C(O)CC(C)(C)CC2=O)c1-c1ccc(Cl)cc1	0.9	1.4	31	83*	10	6
Cc1nc(CN2CCN(C(=O)c3ccc(Br)cc3)CC2)cs1	0.9	x	-4	-14	7	12
CN(C)c1cccc(C(=O)Nc2cccc(F)c2)c1	0.9	1.2	58*	46	11	7
Cc1nc2c3c(-c4ccccc4)nc(N4CCOCC4)nc3nn2c(C)c1CCC(=O)O	1	1.1	9	-25	2	4
SMILES	TNAP act mid DEA	MT1-MMP txn act	SF-1 act	RORa activator	AP complement	E coli RNAP
O=C(Nc1ccc(N2CCOCC2)c(F)c1)c1ccncc1	0.9	1.2	9	8	5	6
CCOC(=O)c1ccccc1NC(=O)c1cccc2c1C(=O)N(C1CCN(C(=O)OCC)CC1)C2	0.9	1.1	-9	-12	28	11
CCOc1ccc(N=CC2=C(O)CC(C)(C)CC2=O)cc1	1	1.7	68*	15	2	4
NC(=O)C1(N2CCCCC2)CCN(C(=O)CSc2nc3ccccc3s2)CC1	1	1.2	-8	-13	-3	0
COc1cc(SC)ccc1C(=O)Nc1ccccc1C#N	0.8	1.6	60*	26	-4	4
O=C(Nc1nc(-c2nc3ccccc3s2)cs1)C1COc2ccccc2O1 (stereo not drawn)	1	1.5	55*	13	-1	12
